Results taken from ChEMBL document CHEMBL3751760, “Discovery of Novel Potent and Selective Agonists at the Melanocortin-3 Receptor” (J Med Chem, 2015).
Each block holds one compound with its values, some of them ahead of it. Active and inactive are the calls of the source. The calls are words filed in the database; no cut-off is given here. Where a SMILES comes first, the peptide text is derived from it. Bridges are numbered along the chain shown (N, C = ends). [ ]: non-standard residue; d: D form. d2Nal = N[C@H](Cc1ccc2ccccc2c1)C(=O)O; Nle = CCCC[C@H](N)C(=O)O

Assays:
[1] = target: T1, Melanocyte-stimulating hormone receptor (Homo sapiens, UniProt Q01726); assay: Agonist activity at human melanocortin 1 receptor expressed in HEK293 cells assessed as increase in intracellular cAMP accumulation incubated for 3 mins relative to MT-2; assay type: functional, cell-based
Procedure, shortened: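 Stably transfected HEK293 cells grown in MEM with 10% FBS, penicillin/streptomycin and 1 mM sodium pyruvate, seeded 48 h ahead to 100000 cells/well. Cells preincubated 1 min at 37 °C in EBSS with IBMX (0.5 mM), then exposed to a concentration series for 3 min at 37 °C. Stopped with ice-cold Tris/EDTA, boiled 15 min, cAMP measured by competitive binding kit. Maximal cAMP expressed relative to the MT-II maximum; N = 4.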
Target sequence in this assay (Q01726 whole entry, looked up): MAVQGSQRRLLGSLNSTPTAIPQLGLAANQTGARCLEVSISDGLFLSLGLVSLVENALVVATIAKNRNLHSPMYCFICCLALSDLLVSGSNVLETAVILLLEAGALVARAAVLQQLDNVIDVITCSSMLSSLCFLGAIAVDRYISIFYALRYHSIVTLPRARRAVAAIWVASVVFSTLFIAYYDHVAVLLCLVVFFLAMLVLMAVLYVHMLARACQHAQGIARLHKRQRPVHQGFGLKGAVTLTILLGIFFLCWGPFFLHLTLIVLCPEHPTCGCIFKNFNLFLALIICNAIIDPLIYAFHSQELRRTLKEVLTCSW

[2] = target: T1, Melanocyte-stimulating hormone receptor; assay: Displacement of 125I-labeled [Nle4,DPhe7]-alpha-MSH from human melanocortin 1 receptor expressed in HEK293 cells incubated for 40 mins by gamma counting analysis; assay type: cell-based
Procedure, shortened: (§1)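 Whole-cell competition on stably transfected HEK293 cells, 100000 cells/well, seeded 48 h ahead. Binding buffer: MEM with Earle's salts, 25 mM HEPES pH 7.4, 0.2% BSA, 1 mM 1,10-phenanthroline, leupeptin, bacitracin. After washing, cells lysed with NaOH/Triton X-100 and read by γ counting.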
Target sequence in this assay (Q01726 whole entry): as the sequence (Q01726 whole entry, looked up) above

[3] = target: T1, Melanocyte-stimulating hormone receptor; assay: Agonist activity at human melanocortin 1 receptor expressed in HEK293 cells assessed as intracellular cAMP accumulation incubated for 3 mins in presence of IBMX; assay type: functional, cell-based
Procedure, shortened: (§2)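 HEK293 cells stably expressing the receptor were grown in MEM with 10% FBS and seeded 48 h ahead to 100000 cells/well. Cells were preincubated in EBSS with IBMX (0.5 mM) for 1 min at 37 °C, then given varied peptide concentrations for 3 min at 37 °C. The reaction was stopped with ice-cold Tris/EDTA, lysates were boiled 15 min, and cAMP was read by competitive binding kit.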
Target sequence in this assay (Q01726 whole entry): as the sequence (Q01726 whole entry, looked up) above

[4] = target: T2, Melanocortin receptor 5 (Homo sapiens, UniProt P33032); assay: Agonist activity at human melanocortin 5 receptor expressed in HEK293 cells assessed as intracellular cAMP accumulation incubated for 3 mins in presence of IBMX; assay type: functional, cell-based; procedure, shortened: as §2
[5] = target: T2, Melanocortin receptor 5; assay: Displacement of 125I-labeled [Nle4,DPhe7]-alpha-MSH from human melanocortin 5 receptor expressed in HEK293 cells incubated for 40 mins by gamma counting analysis; assay type: cell-based
[6] = target: T3, Melanocortin receptor 4 (Homo sapiens, UniProt P32245); assay: Displacement of 125I-labeled [Nle4,DPhe7]-alpha-MSH from human melanocortin 4 receptor expressed in HEK293 cells incubated for 40 mins by gamma counting analysis; assay type: cell-based
[7] = target: T4, Melanocortin receptor 3 (Homo sapiens, UniProt P41968); assay: Displacement of 125I-labeled [Nle4,DPhe7]-alpha-MSH from human melanocortin 3 receptor expressed in HEK293 cells incubated for 40 mins by gamma counting analysis; assay type: cell-based
[8] = target: T3, Melanocortin receptor 4; assay: Agonist activity at human melanocortin 4 receptor expressed in HEK293 cells assessed as intracellular cAMP accumulation incubated for 3 mins in presence of IBMX; assay type: functional, cell-based; procedure, shortened: as §2
[9] = target: T4, Melanocortin receptor 3; assay: Agonist activity at human melanocortin 3 receptor expressed in HEK293 cells assessed as intracellular cAMP accumulation incubated for 3 mins in presence of IBMX; assay type: functional, cell-based; procedure, shortened: as §2
[10] = target: T3, Melanocortin receptor 4; assay: Agonist activity at human melanocortin 4 receptor expressed in HEK293 cells assessed as intracellular cAMP accumulation at 10 uM incubated for 3 mins in presence of IBMX; assay type: functional, cell-based
Procedure, shortened: (§3)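 Stably transfected HEK293 cells were grown in MEM with 10% FBS, penicillin/streptomycin and 1 mM sodium pyruvate, and seeded 48 h before assay to 100000 cells/well. Cells were preincubated 1 min at 37 °C in EBSS with IBMX (0.5 mM), then exposed to peptide for 3 min at 37 °C. The reaction was stopped with ice-cold Tris/EDTA, lysates were boiled 15 min, and cAMP was read by competitive binding kit.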

[11] = target: T4, Melanocortin receptor 3; assay: Agonist activity at human melanocortin 3 receptor expressed in HEK293 cells assessed as intracellular cAMP accumulation at 10 uM incubated for 3 mins in presence of IBMX; assay type: functional, cell-based; procedure, shortened: as §3
[12] = target: T2, Melanocortin receptor 5; assay: Agonist activity at human melanocortin 5 receptor expressed in HEK293 cells assessed as intracellular cAMP accumulation at 10 uM incubated for 3 mins in presence of IBMX; assay type: functional, cell-based; procedure, shortened: as §3
[13] = target: T2, Melanocortin receptor 5; assay: Displacement of 125I-labeled [Nle4,DPhe7]-alpha-MSH from human melanocortin 5 receptor expressed in HEK293 cells at 10 uM incubated for 40 mins by gamma counting analysis; assay type: cell-based
Procedure, shortened: as §1, with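 “bacitracin. Unlabeled peptide plus 125I-[Nle4,DPhe7]-α-MSH (0.1386 nM, 100000 cpm/well) for 40 min at 37 °C.” for “bacitracin.”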

[14] = target: T4, Melanocortin receptor 3; assay: Agonist activity at human melanocortin 3 receptor expressed in HEK293 cells assessed as increase in intracellular cAMP accumulation incubated for 3 mins relative to MT-2; assay type: functional, cell-based
Procedure, shortened: (§4)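 Same cAMP protocol in stably transfected HEK293 cells: IBMX (0.5 mM) preincubation for 1 min, then a peptide concentration series for 3 min at 37 °C, and cAMP measured by competitive binding kit.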

[15] = target: T2, Melanocortin receptor 5; assay: Agonist activity at human melanocortin 5 receptor expressed in HEK293 cells assessed as increase in intracellular cAMP accumulation incubated for 3 mins relative to MT-2; assay type: functional, cell-based; procedure, shortened: as §4
[16] = target: T3, Melanocortin receptor 4; assay: Agonist activity at human melanocortin 4 receptor expressed in HEK293 cells assessed as increase in intracellular cAMP accumulation incubated for 3 mins relative to MT-2; assay type: functional, cell-based
Procedure, shortened: as §4, with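 “kit. Act% max = highest cAMP level reached by the peptide divided by the highest level reached by MT-II, in percent.” for “kit.”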

[17] = target: T1, Melanocyte-stimulating hormone receptor; assay: Displacement of 125I-labeled [Nle4,DPhe7]-alpha-MSH from human melanocortin 1 receptor expressed in HEK293 cells at 10 uM incubated for 40 mins by gamma counting analysis; assay type: cell-based
Procedure, shortened: as §1, with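 “bacitracin. Unlabeled peptide plus 125I-[Nle4,DPhe7]-α-MSH (0.1386 nM, 100000 cpm/well) for 40 min at 37 °C.” for “bacitracin.”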
Target sequence in this assay (Q01726 whole entry, looked up): as above

T2 sequence (P33032 whole entry): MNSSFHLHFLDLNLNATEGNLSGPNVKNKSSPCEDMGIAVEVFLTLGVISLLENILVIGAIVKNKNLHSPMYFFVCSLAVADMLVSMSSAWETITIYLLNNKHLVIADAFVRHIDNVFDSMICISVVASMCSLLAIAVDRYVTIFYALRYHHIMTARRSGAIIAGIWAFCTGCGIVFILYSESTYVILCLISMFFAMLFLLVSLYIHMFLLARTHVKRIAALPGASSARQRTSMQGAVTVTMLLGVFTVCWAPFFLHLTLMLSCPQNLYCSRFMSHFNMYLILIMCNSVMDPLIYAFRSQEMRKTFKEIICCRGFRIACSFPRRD
T4 sequence (P41968 whole entry): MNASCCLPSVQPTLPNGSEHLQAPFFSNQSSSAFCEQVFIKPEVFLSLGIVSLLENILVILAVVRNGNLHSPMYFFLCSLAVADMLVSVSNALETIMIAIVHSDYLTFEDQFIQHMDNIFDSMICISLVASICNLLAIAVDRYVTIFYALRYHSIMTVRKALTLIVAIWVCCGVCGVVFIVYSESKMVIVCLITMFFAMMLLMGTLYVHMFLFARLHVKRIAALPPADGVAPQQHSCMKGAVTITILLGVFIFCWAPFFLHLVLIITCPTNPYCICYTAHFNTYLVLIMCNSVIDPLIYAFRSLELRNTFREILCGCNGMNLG
T3 sequence (P32245 whole entry): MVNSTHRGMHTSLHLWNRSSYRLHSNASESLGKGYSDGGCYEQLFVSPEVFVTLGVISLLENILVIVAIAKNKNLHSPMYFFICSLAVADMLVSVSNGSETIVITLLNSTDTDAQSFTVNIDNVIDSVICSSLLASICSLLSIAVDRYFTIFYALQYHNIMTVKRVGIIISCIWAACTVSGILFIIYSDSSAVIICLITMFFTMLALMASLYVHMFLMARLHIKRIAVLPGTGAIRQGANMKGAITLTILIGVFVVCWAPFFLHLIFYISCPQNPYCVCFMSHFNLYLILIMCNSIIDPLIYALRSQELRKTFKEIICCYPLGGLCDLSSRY

SMILES: CCCC[C@H](NC(C)=O)C(=O)N[C@H]1CC(=O)NCCCC[C@@H](C(N)=O)NC(=O)[C@H](Cc2c[nH]c3ccccc23)NC(=O)[C@H](CCCNC(=N)N)NC(=O)[C@@H](Cc2ccc3ccccc3c2)NC(=O)[C@@H]2CCCN2C(=O)[C@H](Cc2c[nH]c3ccccc23)NC1=O
EC50 ([3]; hek293): > 1000 nM

SMILES: CCCC[C@H](NC(C)=O)C(=O)N[C@H]1CC(=O)NCCCC[C@@H](C(N)=O)NC(=O)[C@H](Cc2c[nH]c3ccccc23)NC(=O)[C@H](CCCNC(=N)N)NC(=O)[C@@H](Cc2ccccc2)NC(=O)[C@@H]2CCCN2C(=O)[C@H](Cc2c[nH]c3ccccc23)NC1=O
EC50 [4]: 73 nM
IC50 ([2]; hek293): > 5000 nM
IC50 [5]: > 1000 nM
EC50 ([3]; hek293): 26 nM
IC50 ([6]; hek293): > 1000 nM
IC50 ([7]; hek293): 580 nM
EC50 [8]: 220 nM
EC50 [9]: > 1000 nM

SMILES: CCCC[C@@H](NC(C)=O)C(=O)N[C@H]1CC(=O)NCCCC[C@@H](C(N)=O)NC(=O)[C@@H](Cc2c[nH]c3ccccc23)NC(=O)[C@@H](CCCNC(=N)N)NC(=O)[C@@H](Cc2ccccc2)NC(=O)[C@@H]2CCCN2C(=O)[C@H](Cc2c[nH]c3ccccc23)NC1=O
%max [14]: 0%
%max [1]: 100%
%max [15]: 89%
%max [16]: 84%

Continued, values first:

%max [1]: 100%
IC50 [2]: > 5000 nM
SMILES: CCCC[C@H](NC(C)=O)C(=O)N[C@H]1CC(=O)NCCCC[C@@H](C(N)=O)NC(=O)[C@H](Cc2c[nH]c3ccccc23)NC(=O)[C@H](CCCNC(=N)N)NC(=O)[C@@H](Cc2ccc3ccccc3c2)NC(=O)[C@@H]2CCCN2C(=O)[C@@H]2CCCN2C1=O (Ac-[Nle]DPP[d2Nal]RWK-NH2; lactam 2-8)

Activity [10]: 0%
Activity [11]: 0%
%max [1]: 100%
IC50 [2]: > 5000 nM
Activity [12]: 0%
inhibition [13]: inactive
EC50 [3]: 860 nM
IC50 [6]: 1300 nM
IC50 [7]: 590 nM
SMILES: CCCC[C@H](NC(C)=O)C(=O)N[C@H]1CC(=O)NCCCC[C@@H](C(N)=O)NC(=O)[C@H](Cc2c[nH]c3ccccc23)NC(=O)[C@H](CCCNC(=N)N)NC(=O)[C@@H](Cc2ccccc2)NC(=O)[C@@H]2CCCN2C(=O)[C@@H]2CCCN2C1=O (Ac-[Nle]DPP[dF]RWK-NH2; lactam 2-8)

%max [1]: 100%
inhibition [17]: inactive
SMILES: CCCC[C@H](NC(C)=O)C(=O)N[C@@H]1CC(=O)NCCCC[C@H](C(N)=O)NC(=O)[C@H](Cc2c[nH]c3ccccc23)NC(=O)[C@H](CCCNC(=N)N)NC(=O)[C@H](Cc2ccc3ccccc3c2)NC(=O)[C@H]2CCCN2C(=O)[C@@H](Cc2c[nH]c3ccccc23)NC1=O
